Columns and labels:
L1210 [1] = assay: The concentration required to inhibit the growth of L-1210 leukemic cells was evaluated; 1E-4 to 5E-4; format: functional, cell-based; conditions: Mus musculus
L1210 [2] = assay: The concentration required (hypoxanthine+uridine) to inhibit the growth of L-1210 leukemic cells was evaluated; 2E-4 to 2E-5; format: functional, cell-based; conditions: Mus musculus
L1210 [3] = assay: The concentration required to inhibit the growth of L-1210 leukemic cells was evaluated; 1E-4 to 1E-5; format: functional, cell-based; conditions: Mus musculus
L1210 [4] = assay: The concentration required to inhibit the growth of L-1210 leukemic cells was evaluated; 1E-3 to 1E-4; format: functional, cell-based; conditions: Mus musculus
L1210 [5] = assay: The concentration requiredi (cytidine+2'deoxycytidine) to inhibit the growth of L-1210 leukemic cells was evaluated; format: functional, cell-based; conditions: Mus musculus
L1210 [6] = assay: The compound was tested for inhibition of L-1210 leukemic cell growth at 10 e-4 M along with 10e-5 M adenine.; format: functional, Mus musculus; set-up: scale not given: the % may be the effect or the level left
Outline: (§1)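 Static suspension cultures of murine L-1210 leukemic cells were grown in Fischer's medium with test compound at 10^-4 M plus 10^-5 M adenine or 10^-5 M adenosine. Read-out was the initial growth rate, the increase in cell number during the first 24 h of incubation, relative to untreated control cells (%).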

L1210 [7] = assay: The compound was tested for inhibition of L-1210 leukemic cell growth at 10 e-4 M along with 10e-5 M adenosine.; format: functional, Mus musculus; set-up: scale not given: the % may be the effect or the level left; outline: as §1
L1210 [8] = assay: The compound was tested for inhibition of L-1210 leukemic cell growth at 5 x 10 e-5 M; format: functional, Mus musculus; set-up: scale not given: the % may be the effect or the level left
Outline: (§2)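 Murine L-1210 leukemic cells were grown in static suspension culture in Fischer's medium. Test compound was added at 5 × 10^-5 or 10^-4 M alone. Initial growth rate is the rate of increase in cell number over the first 24 h of incubation, expressed as % of untreated control. Values are mean (±SD), n = 5.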

L1210 [9] = assay: The compound was tested for inhibition of L-1210 leukemic cell growth at 5 x 10 e-5 M along with 10e-5 M adenine.; format: functional, Mus musculus; set-up: scale not given: the % may be the effect or the level left
Outline: (§3)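 L-1210 cells were held in static suspension in Fischer's medium with test compound at 5 × 10^-5 M plus either 10^-5 M adenine or 10^-5 M adenosine. Cell numbers were counted, and the rate of increase over the first 24 h was taken as the initial growth rate, given as % of untreated control. Values are means, n = 2.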

L1210 [10] = assay: The compound was tested for inhibition of L-1210 leukemic cell growth at 5 x 10 e-5 M along with 10e-5 M adenosine.; format: functional, Mus musculus; set-up: scale not given: the % may be the effect or the level left; outline: as §3
L1210 [11] = assay: The compound was tested for inhibition of L-1210 leukemic cell growth at 10 e-4 M; format: functional, Mus musculus; set-up: scale not given: the % may be the effect or the level left; outline: as §2

Nc1ccn([C@H]2C[C@H](O)[C@@H](CO)O2)c(=O)n1
Concentration (L1210 [1]): 100 µM

Cc1cn([C@H]2C[C@H](O)[C@@H](CO)O2)c(=O)[nH]c1=O
Concentration (L1210 [2]): 200 µM
Concentration (L1210 [3]): 100 µM

Nc1ccn([C@@H]2O[C@H](CO)[C@@H](O)[C@H]2O)c(=O)n1
Concentration (L1210 [4]): 1 mM
Concentration (L1210 [5]): 100 µM

O=c1ccn([C@@H]2O[C@H](CO)[C@@H](O)[C@H]2O)c(=O)[nH]1
Concentration (L1210 [4]): 1 mM

O=c1c2ccsc2ncn1C1O[C@H](CO)[C@@H](O)[C@H]1O (some centres not stated)
Control (L1210 [6]): 25%
Control (L1210 [7]): 50%
Control (L1210 [8]): 32%
Control (L1210 [9]): 52%
Control (L1210 [10]): 57%
Control (L1210 [11]): 16%

Source: ChEMBL document CHEMBL1123079, “Synthesis and biological activity of a novel adenosine analogue, 3-beta-D-ribofuranosylthieno[2,3-d]pyrimidin-4-one” (1985)
